Source: ChEMBL document CHEMBL3352173, “Optimization of pyrrolamide topoisomerase II inhibitors toward identification of an antibacterial clinical candidate (AZD5099)” (J Med Chem, 2014)
In brackets after ≈: the same amount, converted by molar mass.

Legend:
Haemophilus influenzae = experiment: Antimicrobial activity against Haemophilus influenzae by broth microdilution/CLSI method; assay type: functional; details: Haemophilus influenzae; read-out: MIC
DNA gyrase subunit B = DNA gyrase subunit B (Staphylococcus aureus, UniProt P0A0K8); experiment: Inhibition of ATPase activity of Staphylococcus aureus GyrB
In short: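 IC50 was determined against S. aureus GyrB in the routine screening assay. The enzyme concentration limits resolution below 10 nM.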

Streptococcus pneumoniae = experiment: Antibacterial activity against Streptococcus pneumoniae by broth microdilution/CLSI method; assay type: functional
Streptococcus pyogenes = experiment: Antimicrobial activity against Streptococcus pyogenes by broth microdilution/CLSI method; assay type: functional
Staphylococcus aureus [1] = experiment: Antimicrobial activity against methicillin-sensitive Staphylococcus aureus by broth microdilution/CLSI method; assay type: functional
Staphylococcus aureus [2] = experiment: Antimicrobial activity against methicillin, quinolone-resistant Staphylococcus aureus by broth microdilution/CLSI method; assay type: functional; details: Staphylococcus aureus; read-out: MIC
Moraxella catarrhalis = experiment: Antimicrobial activity against Moraxella catarrhalis by broth microdilution/CLSI method; assay type: functional
Escherichia coli [3] = experiment: Antimicrobial activity against wild-type Escherichia coli Eco523 by broth microdilution/CLSI method; assay type: functional; details: Escherichia coli, Eco523; read-out: MIC
Escherichia coli [4] = experiment: Antimicrobial activity against Escherichia coli tolC- by broth microdilution/CLSI method; assay type: functional; details: Escherichia coli; read-out: MIC
[5] = Octanol-phosphate buffer distribution coefficient, log D of the compound at pH 7.4 by shake flask method; assay type: physicochemical
[6] = Percentage unbound in human plasma; assay type: ADME, cell-free
[7] = Solubility of the compound; assay type: physicochemical
[8] = Streptococcus pneumoniae, read-out: MIC
[9] = Staphylococcus aureus, read-out: MIC
[10] = Moraxella catarrhalis, read-out: MIC

Sequence of DNA gyrase subunit B (P0A0K8 whole entry): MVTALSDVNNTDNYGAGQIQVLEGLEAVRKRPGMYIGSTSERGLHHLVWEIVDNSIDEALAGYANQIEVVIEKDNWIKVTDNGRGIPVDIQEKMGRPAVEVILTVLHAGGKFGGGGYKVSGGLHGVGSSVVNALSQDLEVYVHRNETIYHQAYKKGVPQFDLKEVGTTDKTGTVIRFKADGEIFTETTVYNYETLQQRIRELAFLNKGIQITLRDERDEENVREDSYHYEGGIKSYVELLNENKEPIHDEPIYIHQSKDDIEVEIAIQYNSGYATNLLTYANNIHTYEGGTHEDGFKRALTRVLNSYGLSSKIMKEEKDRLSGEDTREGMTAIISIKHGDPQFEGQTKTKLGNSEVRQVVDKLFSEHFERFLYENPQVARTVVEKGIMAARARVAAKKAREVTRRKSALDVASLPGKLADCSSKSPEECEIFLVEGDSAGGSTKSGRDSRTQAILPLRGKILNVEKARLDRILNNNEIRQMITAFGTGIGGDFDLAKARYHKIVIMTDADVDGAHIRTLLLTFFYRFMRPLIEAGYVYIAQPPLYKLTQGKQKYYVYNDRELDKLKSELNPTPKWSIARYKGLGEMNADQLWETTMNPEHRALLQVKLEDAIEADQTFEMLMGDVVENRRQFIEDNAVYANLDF

SMILES	MIC (Haemophilus influenzae) [µg/mL]	IC50 (DNA gyrase subunit B) [nM]	MIC (Streptococcus pneumoniae; [8]) [µg/mL]	MIC (Streptococcus pyogenes) [µg/mL]	MIC (Staphylococcus aureus [1]; [9]) [µg/mL]	MIC (Staphylococcus aureus [2]) [µg/mL]	MIC (Moraxella catarrhalis; [10]) [µg/mL]	MIC (Escherichia coli [3]) [µg/mL]	MIC (Escherichia coli [4]) [µg/mL]	logD [5]	fraction unbound [6]	solubility [7] [µM]	MIC (Streptococcus pneumoniae) [µg/mL]	MIC (Staphylococcus aureus [1]) [µg/mL]	MIC (Moraxella catarrhalis) [µg/mL]
C=C1COC2(CN(c3ncc(C(=O)O)s3)CC[C@H]2NC(=O)c2[nH]c(C)c(Cl)c2Cl)OC1	2 (≈ 4.1 µM)	< 10	< 0.063	< 0.063	1 (≈ 2.05 µM)	2 (≈ 4.1 µM)	< 0.063	> 64	0.5 (≈ 1.03 µM)	0.82	0.006	> 1000			
Cc1[nH]c(C(=O)N[C@@H]2CCN(c3ncc(C(=O)O)s3)CC23OCCO3)c(Cl)c1Cl	32 (≈ 69.4 µM)	15	2 (≈ 4.34 µM)	2 (≈ 4.34 µM)	32 (≈ 69.4 µM)	64 (≈ 139 µM)	1 (≈ 2.17 µM)	> 64	1 (≈ 2.17 µM)	-0.39	0.075	> 1000			
CO[C@H]1CN(c2nc(-c3ccn[nH]3)c(C(=O)O)s2)CC[C@H]1NC(=O)c1[nH]c(C)c(Cl)c1Cl	0.5 (≈ 1 µM)	< 10	< 0.06	< 0.06	0.5 (≈ 1 µM)	0.17 (≈ 0.34 µM)	< 0.06	64 (≈ 128 µM)	0.18 (≈ 0.36 µM)	1.7		740 (≈ 370 µg/mL)			
Cc1[nH]c(C(=O)N[C@@H]2CCN(c3ncc(C(=O)O)s3)C[C@@H]2Cl)c(Cl)c1Cl (racemic)	0.18 (≈ 0.411 µM)	< 10	0.044 (≈ 0.101 µM)		0.35 (≈ 0.8 µM)	2 (≈ 4.57 µM)	0.11 (≈ 0.251 µM)	> 8	0.35 (≈ 0.8 µM)	0.75	0.008				
COCCO[C@H]1CN(c2ncc(C(=O)O)s2)CC[C@H]1NC(=O)c1[nH]c(C)c(Cl)c1Cl (racemic)	8 (≈ 16.8 µM)	< 10	0.5 (≈ 1.05 µM)		> 8		1 (≈ 2.09 µM)	> 8	2 (≈ 4.19 µM)	0.06	0.094				
CO[C@@H]1CN(c2ncc(C(=O)O)s2)CC[C@@H]1NC(=O)c1[nH]c(C)c(Cl)c1Cl	16 (≈ 36.9 µM)	140	1 (≈ 2.31 µM)		32 (≈ 73.8 µM)	32 (≈ 73.8 µM)	2 (≈ 4.62 µM)	> 64	8 (≈ 18.5 µM)						
C#CCO[C@H]1CN(c2ncc(C(=O)O)s2)CC[C@H]1NC(=O)c1[nH]c(C)c(Cl)c1Cl	0.13 (≈ 0.284 µM)	< 10	0.016 (≈ 0.035 µM)	0.016 (≈ 0.035 µM)	0.25 (≈ 0.547 µM)	0.25 (≈ 0.547 µM)	0.016 (≈ 0.035 µM)	> 8	0.13 (≈ 0.284 µM)	0.44	0.03	> 1000			
Cc1[nH]c(C(=O)N[C@@H]2CCN(c3ncc(C(=O)O)s3)C[C@@H]2N=[N+]=[N-])c(Cl)c1Cl (racemic)	< 0.063	< 10	< 0.063	< 0.063	0.13 (≈ 0.293 µM)	0.25 (≈ 0.563 µM)	< 0.063	32 (≈ 72 µM)	< 0.063	0.53	0.038	> 1000			
Cc1[nH]c(C(=O)N[C@@H]2CCN(c3ncc(C(=O)O)s3)C[C@@H]2C)c(Cl)c1Cl (racemic)	2 (≈ 4.79 µM)	14	0.5 (≈ 1.2 µM)		4 (≈ 9.59 µM)	4 (≈ 9.59 µM)	0.5 (≈ 1.2 µM)	> 8	0.5 (≈ 1.2 µM)	0.54	0.023				
CO[C@H]1CN(c2ncc(C(=O)O)s2)CC[C@H]1NC(=O)c1[nH]c(C)c(Cl)c1Cl (relative stereo)	0.3 (≈ 0.692 µM)	< 10				1 (≈ 2.31 µM)		> 64	0.35 (≈ 0.808 µM)				0.063 (≈ 0.145 µM)	1 (≈ 2.31 µM)	0.076 (≈ 0.175 µM)
CS[C@H]1CN(c2ncc(C(=O)O)s2)CC[C@H]1NC(=O)c1[nH]c(C)c(Cl)c1Cl (racemic)	0.13 (≈ 0.289 µM)	< 10	0.016 (≈ 0.0356 µM)	0.016 (≈ 0.0356 µM)	0.13 (≈ 0.289 µM)	0.25 (≈ 0.556 µM)	< 0.008	> 8	0.25 (≈ 0.556 µM)	0.72	0.015	> 1000			
CO[C@H]1CN(c2ncc(C(=O)O)s2)CC[C@@H]1NC(=O)c1[nH]c(C)c(Cl)c1Cl	> 64	6400	64 (≈ 148 µM)		> 64	> 64	64 (≈ 148 µM)	> 64	64 (≈ 148 µM)						
CO[C@@H]1CN(c2ncc(C(=O)O)s2)CC[C@H]1NC(=O)c1[nH]c(C)c(Cl)c1Cl	16 (≈ 36.9 µM)	110	8 (≈ 18.5 µM)		> 64	> 64	2 (≈ 4.62 µM)	> 64	2 (≈ 4.62 µM)						
